In ChEMBL document CHEMBL4715798, “Structure-Based Optimization of Multifunctional Agonists for Opioid and Neuropeptide FF Receptors with Potent Nontolerance Forming Analgesic Activities” (J Med Chem, 2016):
Calls of active or inactive are those of the source. The rule behind the calls is not given here. Non-standard residues stand in square brackets, D forms with d. Residues, ends and D or L forms follow the SMILES beside them. NMeY = CN[C@@H](Cc1ccc(O)cc1)C(=O)O; NMeF = CN[C@@H](Cc1ccccc1)C(=O)O

Assays:
[1] = molecular target: T1, Neuropeptide FF receptor 2 (Homo sapiens, UniProt Q9Y5X5); test: Agonist activity at NPFFR2 (unknown origin) expressed in HEK293-A cells assessed as reduction in forskolin-induced cAMP accumulation incubated for 30 mins by competition PKA binding assay relative to Tyr-D-Ala-Gly-Phe-Gln-Pro-Gln-Arg-Phe-NH2; assay type: functional, cell-based
Procedure, shortened: (§1)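 cAMP functional read-out in transfected cells. Log EC50 ± standard error was obtained by nonlinear regression of data from at least three independent experiments run in duplicate.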

[2] = molecular target: T2, Delta-type opioid receptor (Homo sapiens, UniProt P41143); test: Agonist activity at delta opioid receptor (unknown origin) expressed in HEK293-A cells assessed as reduction in forskolin-induced cAMP accumulation incubated for 30 mins by competition PKA binding assay; assay type: functional, cell-based; procedure, shortened: as §1
Mus musculus [3] = test: Antinociceptive activity in mouse assessed as development of tolerance dosed repeated icv injections for 6 days by radiant heat tail-flick test; assay type: functional, organism-based; details: time 6.0 day
Procedure, shortened: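 Tail-flick test in mice. Peptide was given icv once daily for 6 days at a fixed dose. Antinociceptive responses to the same dose on day 1 and day 6 were compared to judge tolerance. Values are mean ± SEM.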

[4] = molecular target: T2, Delta-type opioid receptor; test: Agonist activity at delta opioid receptor (unknown origin) expressed in HEK293-A cells assessed as reduction in forskolin-induced cAMP accumulation incubated for 30 mins by competition PKA binding assay relative to Tyr-D-Ala-Gly-Phe-Gln-Pro-Gln-Arg-Phe-NH2; assay type: functional, cell-based; details: filed as agonist; procedure, shortened: as §1
[5] = molecular target: T3, Neuropeptide FF receptor 1 (Homo sapiens, UniProt Q9GZQ6); test: Agonist activity at NPFFR1 (unknown origin) expressed in HEK293-A cells assessed as reduction in forskolin-induced cAMP accumulation at 10 uM incubated for 30 mins by competition PKA binding assay relative to Tyr-D-Ala-Gly-Phe-Gln-Pro-Gln-Arg-Phe-NH2; assay type: functional, cell-based; procedure, shortened: as §1
Mu-type opioid receptor [6] = molecular target: T4, Mu-type opioid receptor (Homo sapiens, UniProt P35372); test: Agonist activity at mu opioid receptor (unknown origin) expressed in HEK293-A cells assessed as reduction in forskolin-induced cAMP accumulation incubated for 30 mins by competition PKA binding assay relative to Tyr-D-Ala-Gly-Phe-Gln-Pro-Gln-Arg-Phe-NH2; assay type: functional, cell-based; details: filed as agonist; procedure, shortened: as §1
Mu-type opioid receptor [7] = molecular target: T4, Mu-type opioid receptor; test: Agonist activity at mu opioid receptor (unknown origin) expressed in HEK293-A cells assessed as reduction in forskolin-induced cAMP accumulation incubated for 30 mins by competition PKA binding assay; assay type: functional, cell-based; procedure, shortened: as §1
[8] = molecular target: T1, Neuropeptide FF receptor 2; test: Agonist activity at NPFFR2 (unknown origin) expressed in HEK293-A cells assessed as reduction in forskolin-induced cAMP accumulation incubated for 30 mins by competition PKA binding assay; assay type: functional, cell-based; details: read-out: EC50; procedure, shortened: as §1
Mus musculus [9] = test: Antinociceptive activity in mouse dosed repeated icv injections for 6 days by radiant heat tail-flick test; assay type: functional; details: time 6 day
Procedure, shortened: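 Mice received the same icv dose once daily for 6 days in the radiant heat tail-flick test. Tolerance was judged by comparing the antinociceptive response on day 1 with day 6. Values are mean ± SEM.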

[10] = molecular target: Kappa-type opioid receptor (Homo sapiens, UniProt P41145); test: Agonist activity at kappa opioid receptor (unknown origin) expressed in HEK293-A cells assessed as reduction in forskolin-induced cAMP accumulation incubated for 30 mins by competition PKA binding assay; assay type: functional, cell-based; procedure, shortened: as §1
[11] = molecular target: T3, Neuropeptide FF receptor 1; test: Agonist activity at NPFFR1 (unknown origin) expressed in HEK293-A cells assessed as reduction in forskolin-induced cAMP accumulation incubated for 30 mins by competition PKA binding assay; assay type: functional, cell-based; details: read-out: EC50; procedure, shortened: as §1
[12] = molecular target: T3, Neuropeptide FF receptor 1; test: Agonist activity at NPFFR1 (unknown origin) expressed in HEK293-A cells assessed as reduction in forskolin-induced cAMP accumulation incubated for 30 mins by competition PKA binding assay relative to Tyr-D-Ala-Gly-Phe-Gln-Pro-Gln-Arg-Phe-NH2; assay type: functional, cell-based; details: filed as agonist; procedure, shortened: as §1
[13] = molecular target: T2, Delta-type opioid receptor; test: Agonist activity at delta opioid receptor (unknown origin) expressed in HEK293-A cells assessed as reduction in forskolin-induced cAMP accumulation at 10 uM incubated for 30 mins by competition PKA binding assay relative to Tyr-D-Ala-Gly-Phe-Gln-Pro-Gln-Arg-Phe-NH2; assay type: functional, cell-based; details: filed as agonist; procedure, shortened: as §1
Mus musculus [14] = organism: Mus musculus; test: Antinociceptive activity in mouse; assay type: functional
Mus musculus [15] = test: Antinociceptive activity in mouse model of CFA-induced chronic inflammatory pain assessed as reduction in tactile hyperalgesia at 3 nmol, icv dosed once daily for 6 days; assay type: functional, organism-based; details: time 6.0 day
Mus musculus [16] = test: Antinociceptive activity in mouse model of CFA-induced chronic inflammatory pain assessed as reduction in tactile hyperalgesia at 3 nmol, icv after 15 to 90 mins; assay type: functional, organism-based; details: time 15-90 min

Row | SMILES | Emax ([1]; filed as agonist) | EC50 [2] | Activity (Mus musculus [3]) | Emax [4] | Emax [5] | Emax (Mu-type opioid receptor [6]) | EC50 (Mu-type opioid receptor [7]; read-out: EC50) | EC50 (Mu-type opioid receptor [7]; read-out: pEC50 (converted)) | EC50 [8] | ED50 (Mus musculus [9]) | Emax [1] | EC50 [10] | EC50 [11] | Emax [12] | Emax [13] | ED50 (Mus musculus [14]) | Activity (Mus musculus [15]) | Activity (Mus musculus [16])
1 | C[C@@H](NC(=O)[C@@H](N)Cc1ccc(O)cc1)C(=O)NCC(=O)N[C@@H](Cc1ccccc1)C(=O)N[C@H](C)C(=O)N1CCC[C@H]1C(=O)N[C@@H](CCC(N)=O)C(=O)N[C@@H](CCCNC(=N)N)C(=O)N[C@@H](Cc1ccccc1)C(N)=O (H-Y[dA]GF[dA]PQRF-NH2) | 45.9% | 810 nM | Active | 85.3% | 15.1% | 85.6% | 249 nM | 245 nM | 5010 nM | 0.3361 nmol | – | – | – | – | – | – | – | –
2 | CC(C)C[C@@H](NC(=O)[C@H](Cc1ccccc1)NC(=O)CNC(=O)[C@@H](C)NC(=O)[C@@H](N)Cc1ccc(O)cc1)C(=O)N1CCC[C@H]1C(=O)N[C@@H](CCC(N)=O)C(=O)N[C@@H](CCCNC(=N)N)C(=O)N[C@@H](Cc1ccccc1)C(N)=O (H-Y[dA]GF[dL]PQRF-NH2) | – | 56.9 nM | Active | 86.4% | 30.7% | 86.3% | 583 nM | – | 651 nM | 0.4367 nmol | 37.2% | – | – | – | – | – | – | –
3 | CSCC[C@@H](NC(=O)[C@H](Cc1ccccc1)NC(=O)CNC(=O)[C@@H](C)NC(=O)[C@@H](N)Cc1ccc(O)cc1)C(=O)N1CCC[C@H]1C(=O)N[C@@H](CCC(N)=O)C(=O)N[C@@H](CCCNC(=N)N)C(=O)N[C@@H](Cc1ccccc1)C(N)=O (H-Y[dA]GF[dM]PQRF-NH2) | 70.2% | 120 nM | Active | 78.4% | 26.6% | 89.7% | 409 nM | – | 318 nM | 0.3986 nmol | – | 2460 nM | – | – | – | – | – | –
4 | C[C@@H](NC(=O)[C@@H](N)Cc1ccc(O)cc1)C(=O)NCC(=O)N(C)[C@@H](Cc1ccccc1)C(=O)N[C@@H](CCC(N)=O)C(=O)N1CCC[C@H]1C(=O)N[C@@H](CCC(N)=O)C(=O)N[C@@H](CCCNC(=N)N)C(=O)N[C@@H](Cc1ccccc1)C(N)=O (H-Y[dA]G[NMeF]QPQRF-NH2) | 54.5% | 157 nM | Active | 84.9% | – | 91.6% | 20.1 nM | – | 272 nM | 0.3862 nmol | – | 31 nM | 289 nM | 67.7% | – | – | – | –
5 | CN[C@@H](Cc1ccc(O)cc1)C(=O)N[C@H](C)C(=O)NCC(=O)N[C@@H](Cc1ccccc1)C(=O)N[C@@H](CCC(N)=O)C(=O)N1CCC[C@H]1C(=O)N[C@@H](CCC(N)=O)C(=O)N[C@@H](CCCNC(=N)N)C(=O)N[C@@H](Cc1ccccc1)C(N)=O (H-[NMeY][dA]GFQPQRF-NH2) | 49.5% | – | Active | – | – | 86.7% | 196 nM | – | 132 nM | 1.298 nmol | – | 2590 nM | 928 nM | 72.4% | 70% | – | – | –
6 | CN1CC[C@]23c4c5ccc(O)c4O[C@H]2[C@@H](O)C=C[C@H]3[C@H]1C5 [MORPHINE] | – | – | – | – | – | – | – | – | – | – | – | – | – | – | – | 1.02 nmol | inactive | Active
